Data reported in ChEMBL document CHEMBL1126705, “16 beta-([18F]fluoro)estrogens: systematic investigation of a new series of fluorine-18-labeled estrogens as potential imaging agents for estrogen-receptor-positive breast tumors” (J Med Chem, 1993).

Assays:
[1] = system: Rattus norvegicus; assay: Tested in vivo for the biodistribution in rat kidney at 1 hour after intravenous dose of 15 microCi of drug in 10%ethanol saline; assay type: ADME, organism-based
Procedure, shortened: (§1)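 Ether-anesthetized 25-day-old female Sprague-Dawley rats (~40–53 g) got the [18F] tracer in 10% ethanol saline via femoral vein. Rats were decapitated at 1 or 3 h, and blood and organs were weighed and gamma-counted. Values are % injected dose/g as mean ± SD, n = 5 per time point.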

[2] = system: Rattus norvegicus; assay: Tested in vivo for the biodistribution in rat liver at 1 hour after intravenous dose of 15 microCi of the drug and 15 u g of estradiol; assay type: ADME, organism-based
Procedure, shortened: (§2)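 Immature (25-day-old) female Sprague-Dawley rats, ether-anesthetized, given the fluorine-18-labeled estrogen by femoral vein injection in 10% ethanol saline. […] Other groups were killed by decapitation at 1 or 3 h. Blood and organs were weighed and gamma-counted. Data are % injected dose/g, mean ± SD, typically n = 5 per group.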

[3] = system: Rattus norvegicus; assay: Tested in vivo for the biodistribution in rat muscle at 1 hour after intravenous dose of 15 microCi of drug in 10%ethanol saline; assay type: ADME, organism-based, Muscle tissue; procedure, shortened: as §2
[4] = system: Rattus norvegicus; assay: Tested in vivo for the biodistribution in rat uterus/muscle after 3 hours following an intravenous dose of 15 microCi of drug in 10%ethanol saline; assay type: ADME, organism-based, Muscle tissue
Procedure, shortened: (§3)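 Female Sprague-Dawley rats, 25 days old (~40–53 g), ether-anesthetized, given the 18F-labeled estrogen iv via femoral vein in 10% ethanol saline. […] Others were sacrificed by decapitation at 1 or 3 h. Blood and organs were excised, weighed and gamma counted as % injected dose/g, mean ± SD, typically n = 5 (4–6).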

[5] = system: Rattus norvegicus; assay: Tested in vivo for the biodistribution in blood of female rat after 3 hours following an intravenous dose of 15 microCi of drug in 10%ethanol saline; assay type: ADME, organism-based; procedure, shortened: as §1
[6] = system: Rattus norvegicus; assay: Tested in vivo for the biodistribution in rat uterus/blood after 3 hours following an intravenous dose of 15 microCi of drug in 10%ethanol saline; assay type: ADME, organism-based; procedure, shortened: as §3
[7] = system: Rattus norvegicus; assay: Tested in vivo for the biodistribution in rat fat at 1 hour after intravenous dose of 15 microCi of the drug and 15 ug of estradiol; assay type: ADME, organism-based, Adipose tissue
[8] = system: Rattus norvegicus; assay: Tested in vivo for the biodistribution in rat thymus at 1 hour after intravenous dose of 15 microCi of the drug and 15 micro g of estradiol; assay type: ADME, organism-based; procedure, shortened: as §2
[9] = system: Rattus norvegicus; assay: Tested in vivo for the biodistribution in rat ovaries after 3 hours following an intravenous dose of 120 microCi of drug in 10%ethanol saline; assay type: ADME, organism-based, Female gonad; procedure, shortened: as §2
[10] = system: Rattus norvegicus; assay: Tested in vivo for the biodistribution in rat thymus at 1 hour after intravenous dose of 15 microCi of drug in 10%ethanol saline; assay type: ADME, organism-based; procedure, shortened: as §2
[11] = system: Rattus norvegicus; assay: Tested in vivo for the biodistribution in rat liver after 3 hours following an intravenous dose of 15 microCi of drug in 10%ethanol saline; assay type: ADME, organism-based; procedure, shortened: as §2
[12] = biological target: T1, Sex hormone-binding globulin (Homo sapiens) (UniProt P04278); assay: Relative binding affinity against sex steroid binding protein (SBP)
T1 sequence (whole entry): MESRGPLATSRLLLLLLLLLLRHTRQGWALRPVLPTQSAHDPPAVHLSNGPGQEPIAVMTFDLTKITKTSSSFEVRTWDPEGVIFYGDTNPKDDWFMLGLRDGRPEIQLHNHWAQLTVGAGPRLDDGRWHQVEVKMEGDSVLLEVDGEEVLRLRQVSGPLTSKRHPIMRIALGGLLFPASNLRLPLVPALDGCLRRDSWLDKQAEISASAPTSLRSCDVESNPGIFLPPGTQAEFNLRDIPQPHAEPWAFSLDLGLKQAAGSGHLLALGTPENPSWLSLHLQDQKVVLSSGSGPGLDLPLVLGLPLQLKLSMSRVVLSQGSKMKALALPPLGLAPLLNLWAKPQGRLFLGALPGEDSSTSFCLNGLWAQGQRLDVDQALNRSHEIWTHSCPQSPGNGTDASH

[13] = biological target: T2, Alpha-fetoprotein (Rattus norvegicus) (UniProt P02773); assay: Relative binding affinity for Alphafetoprotein
T2 sequence (whole entry): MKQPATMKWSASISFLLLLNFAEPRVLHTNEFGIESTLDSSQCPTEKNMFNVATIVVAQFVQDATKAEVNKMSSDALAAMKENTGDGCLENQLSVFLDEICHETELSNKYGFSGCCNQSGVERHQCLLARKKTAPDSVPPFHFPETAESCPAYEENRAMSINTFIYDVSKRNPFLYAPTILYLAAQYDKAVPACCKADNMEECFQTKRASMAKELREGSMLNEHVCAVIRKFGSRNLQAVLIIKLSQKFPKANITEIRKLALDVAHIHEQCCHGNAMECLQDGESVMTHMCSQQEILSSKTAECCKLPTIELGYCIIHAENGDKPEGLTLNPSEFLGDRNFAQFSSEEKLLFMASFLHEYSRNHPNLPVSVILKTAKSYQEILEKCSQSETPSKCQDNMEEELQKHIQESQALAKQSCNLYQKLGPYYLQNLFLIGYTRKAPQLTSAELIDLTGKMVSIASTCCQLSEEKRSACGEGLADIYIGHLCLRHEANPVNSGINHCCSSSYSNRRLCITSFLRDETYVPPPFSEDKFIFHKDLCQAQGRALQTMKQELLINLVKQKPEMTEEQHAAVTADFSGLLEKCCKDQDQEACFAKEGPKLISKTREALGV

[14] = system: Rattus norvegicus; assay: Tested in vivo for the biodistribution in rat bone after 3 hours following an intravenous dose of 15 microCi of drug in 10%ethanol saline; assay type: ADME, organism-based, Bone element; procedure, shortened: as §1
[15] = biological target: T3, Estrogen receptor (Rattus norvegicus) (UniProt P06211+Q62986)
[16] = system: Rattus norvegicus; assay: Tested in vivo for the biodistribution in blood of female rat at 1 hour after intravenous dose of 15 microCi of drug in 10%ethanol saline; assay type: ADME, organism-based; procedure, shortened: as §1
[17] = system: Rattus norvegicus; assay: Tested in vivo for the biodistribution in rat muscle after 3 hours following an intravenous dose of 15 microCi of drug in 10%ethanol saline; assay type: ADME, organism-based, Muscle tissue; procedure, shortened: as §2
[18] = system: Rattus norvegicus; assay: Tested in vivo for the biodistribution in rat fat at 1 hour after intravenous dose of 15 microCi of drug in 10%ethanol saline; assay type: ADME, organism-based, Adipose tissue; procedure, shortened: as §1
[19] = system: Rattus norvegicus; assay: Tested in vivo for the biodistribution in rat uterus at 1 hour after intravenous dose of 15 microCi of the drug and 15 micro g of estradiol; assay type: ADME, organism-based; procedure, shortened: as §3
[20] = biological target: T3, Estrogen receptor (Rattus norvegicus); remark: listed apart in the source
[21] = system: Rattus norvegicus; assay: Tested in vivo for the biodistribution in rat uterus/blood at 1 hour after intravenous dose of 15 microCi of the drug and 15 micro g of estradiol; assay type: ADME, organism-based; procedure, shortened: as §3
[22] = system: Rattus norvegicus; assay: Tested in vivo for the biodistribution in rat bone at 1 hour after intravenous dose of 15 microCi of the drug and 15 ug of estradiol; assay type: ADME, organism-based, Bone element
[23] = system: Rattus norvegicus; assay: Tested in vivo for the biodistribution in rat uterus/muscle at 1 hour after intravenous dose of 15 microCi of drug in 10%ethanol saline; assay type: ADME, organism-based, Muscle tissue; procedure, shortened: as §3
[24] = system: Rattus norvegicus; assay: Tested in vivo for the biodistribution in rat uterus/blood at 1 hour after intravenous dose of 15 microCi of drug in 10%ethanol saline; assay type: ADME, organism-based; procedure, shortened: as §3
[25] = system: Rattus norvegicus; assay: Tested in vivo for the biodistribution in rat liver at 1 hour after intravenous dose of 15 microCi of drug in 10%ethanol saline; assay type: ADME, organism-based; procedure, shortened: as §2
[26] = system: Rattus norvegicus; assay: Tested in vivo for the biodistribution in rat ovaries at 1 hour after intravenous dose of 15 microCi of drug in 10%ethanol saline; assay type: ADME, organism-based, Female gonad; procedure, shortened: as §2
[27] = system: Rattus norvegicus; assay: Tested in vivo for the biodistribution in rat uterus/muscle at 1 hour after intravenous dose of 15 microCi of the drug and 15 ug of estradiol; assay type: ADME, organism-based, Muscle tissue; procedure, shortened: as §3
[28] = system: Rattus norvegicus; assay: Tested in vivo for the biodistribution in rat uterus after 3 hours following an intravenous dose of 15 microCi of drug in 10%ethanol saline; assay type: ADME, organism-based; procedure, shortened: as §2
[29] = system: Rattus norvegicus; assay: Tested in vivo for the biodistribution in rat kidney after 3 hours following an intravenous dose of 15 microCi of drug in 10%ethanol saline; assay type: ADME, organism-based; procedure, shortened: as §1
[30] = Partition coefficient (logP); assay type: physicochemical; conditions: octanol/water
Procedure, shortened: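 Octanol/water log P estimated from log k'w measured by reversed-phase HPLC (Minick method) on a C8 silica column.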

[31] = system: Rattus norvegicus; assay: Tested in vivo for the biodistribution in rat fat after 3 hours following an intravenous dose of 15 microCi of drug in 10%ethanol saline; assay type: ADME, organism-based, Adipose tissue; procedure, shortened: as §1
[32] = system: Rattus norvegicus; assay: Tested in vivo for the biodistribution in rat kidney at 1 hour after intravenous dose of 15 microCi of the drug and 15 u g of estradiol; assay type: ADME, organism-based
[33] = system: Rattus norvegicus; assay: Tested in vivo for the biodistribution in rat thymus after 3 hours following an intravenous dose of 15 microCi of drug in 10%ethanol saline; assay type: ADME, organism-based; procedure, shortened: as §2
[34] = system: Rattus norvegicus; assay: Tested in vivo for the biodistribution in blood of female rat at 1 hour after intravenous dose of 15 microCi of the drug and 15 u g of estradiol; assay type: ADME, organism-based
[35] = system: Rattus norvegicus; assay: Tested in vivo for the biodistribution in rat muscle at 1 hour after intravenous dose of 15 microCi of the drug and 15 ug of estradiol; assay type: ADME, organism-based, Muscle tissue; procedure, shortened: as §2
[36] = system: Rattus norvegicus; assay: Tested in vivo for the biodistribution in rat bone at 1 hour after intravenous dose of 15 microCi of drug in 10%ethanol saline; assay type: ADME, organism-based, Bone element; procedure, shortened: as §1
[37] = system: Rattus norvegicus; assay: Tested in vivo for the biodistribution in rat uterus at 1 hour after intravenous dose of 15 microCi of drug in 10%ethanol saline; assay type: ADME, organism-based; procedure, shortened: as §3
[38] = system: Rattus norvegicus; assay: Tested in vivo for the biodistribution in rat ovaries at 1 hour after intravenous dose of 15 microCi of the drug and 15 ug of estradiol; assay type: ADME, organism-based, Female gonad; procedure, shortened: as §2

SMILES: CC[C@H]1C[C@]2(C)[C@@H](O)[C@@H](F)C[C@H]2[C@@H]2CCc3cc(O)ccc3[C@@H]12
- Injected [1]: 2.534%
- Injected [2]: 3.615%
- Injected [3]: 0.513%
- Injected [4]: 22.88%
- Injected [5]: 0.084%
- Injected [6]: 82.19%
- Injected [7]: 1.054%
- Injected [8]: 0.186%
- Injected [9]: 2.742%
- Injected [10]: 0.779%
- Injected [11]: 1.822%
- relative binding affinity (RBA) [12]: 0.55
- relative binding affinity (RBA) [13]: 0.079
- Injected [14]: 1.077%
- NSB [15]: 1.6
- Injected [16]: 0.108%
- Injected [17]: 0.307%
- Injected [18]: 1.692%
- Injected [19]: 1.214%
- BSI [20]: 158
- Injected [21]: 6.3%
- Injected [22]: 1.057%
- Injected [23]: 10.81%
- Injected [24]: 52.37%
- Injected [25]: 2.331%
- Injected [26]: 2.991%
- Injected [27]: 7.11%
- Injected [28]: 6.89%
- Injected [29]: 1.413%
- logP [30]: 3.72
- Injected [31]: 1.294%
- Injected [32]: 1.716%
- Injected [33]: 0.453%
- Injected [34]: 0.202%
- Injected [35]: 0.189%
- Injected [36]: 0.889%
- Injected [37]: 5.57%
- Injected [38]: 1.063%
